Experimental data from ChEMBL document CHEMBL4680175, “Sulfonamide-based ring-fused analogues for CAN508 as novel carbonic anhydrase inhibitors endowed with antitumor activity: Design, synthesis, and in vitro biological evaluation” (Eur J Med Chem, 2020).
Active and inactive are the calls of the source. The calls are words filed in the database; no cut-off is given here.

What was measured:
NCI-H460 = assay: Antitumor activity against human NCI-H460 cells assessed as cell growth inhibition at 10 uM incubated for 48 hrs by sulforhodamine B assay; format: functional; settings: read-out: GI
Procedure, shortened: (§1)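 NCI Drug Evaluation Branch protocol: primary single-dose screen at 10 μM across a 57-line human cancer panel. Drug exposure is 48 h. Cell growth and viability are read by sulforhodamine B assay. Data are given as a mean graph of percent growth of treated cells and reported as percentage growth inhibition (GI%).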

BT-549 = assay: Antitumor activity against human BT-549 cells assessed as cell growth inhibition at 10 uM incubated for 48 hrs by sulforhodamine B assay; format: functional; settings: read-out: GI; procedure, shortened: as §1
SN12C = assay: Antitumor activity against human SN12C cells assessed as cell growth inhibition at 10 uM incubated for 48 hrs by sulforhodamine B assay; format: functional; settings: read-out: GI; procedure, shortened: as §1
KM12 = assay: Antitumor activity against human KM12 cells assessed as cell growth inhibition at 10 uM incubated for 48 hrs by sulforhodamine B assay; format: functional; settings: read-out: GI; procedure, shortened: as §1
DU-145 = assay: Antitumor activity against human DU-145 cells assessed as cell growth inhibition at 10 uM incubated for 48 hrs by sulforhodamine B assay; format: functional; settings: read-out: GI; procedure, shortened: as §1
OVCAR-3 = assay: Antitumor activity against human OVCAR-3 cells assessed as cell growth inhibition at 10 uM incubated for 48 hrs by sulforhodamine B assay; format: functional; settings: read-out: GI; procedure, shortened: as §1
[1] = molecular target: Cyclin-dependent kinase 2/cyclin E1 (Homo sapiens, UniProt P24941); assay: Inhibition of CDK2/cyclin E (unknown origin) expressed in baculovirus infected Sf21 insect cells using histone H1 as substrate in presence of [gamma33P]ATP
MDA-MB-231 = assay: Antitumor activity against human MDA-MB-231/ATCC cells assessed as cell growth inhibition at 10 uM incubated for 48 hrs by sulforhodamine B assay; format: functional; settings: read-out: GI; procedure, shortened: as §1
NCI-H522 = assay: Antitumor activity against human NCI-H522 cells assessed as cell growth inhibition at 10 uM incubated for 48 hrs by sulforhodamine B assay; format: functional; settings: read-out: GI; procedure, shortened: as §1
CAKI-1 = assay: Antitumor activity against human CAKI-1 cells assessed as cell growth inhibition at 10 uM incubated for 48 hrs by sulforhodamine B assay; format: functional; settings: read-out: GI; procedure, shortened: as §1
SF-539 = assay: Antitumor activity against human SF539 cells assessed as cell growth inhibition at 10 uM incubated for 48 hrs by sulforhodamine B assay; format: functional; settings: read-out: GI; procedure, shortened: as §1
MOLT-4 = assay: Antitumor activity against human MOLT4 cells assessed as cell growth inhibition at 10 uM incubated for 48 hrs by sulforhodamine B assay; format: functional; settings: read-out: GI; procedure, shortened: as §1
NCI-H226 = assay: Antitumor activity against human NCI-H226 assessed as cell growth inhibition at 10 uM incubated for 48 hrs by sulforhodamine B assay; format: functional; settings: read-out: GI; procedure, shortened: as §1
Carbonic anhydrase 9 = Carbonic anhydrase 9 (Homo sapiens, UniProt Q16790); assay: Inhibition of recombinant human carbonic anhydrase 9 preincubated with enzyme for 15 mins by phenol red dye based stopped flow CO2 hydrase assay
MDA-MB-468 = assay: Antitumor activity against human MDA-MB-468 cells assessed as cell growth inhibition at 10 uM incubated for 48 hrs by sulforhodamine B assay; format: functional; settings: read-out: GI; procedure, shortened: as §1
U-251 = assay: Antitumor activity against human U251 cells assessed as cell growth inhibition at 10 uM incubated for 48 hrs by sulforhodamine B assay; format: functional; settings: read-out: GI
Procedure, shortened: (§2)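 NCI one-dose screen: 57-cell-line panel exposed at 10 μM for 48 h, Drug Evaluation Branch protocol. Growth and viability read by sulforhodamine B; data given as percent growth inhibition from the mean-graph of percent growth of treated cells.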

OVCAR-8 = assay: Antitumor activity against human OVCAR-8 cells assessed as cell growth inhibition at 10 uM incubated for 48 hrs by sulforhodamine B assay; format: functional; settings: read-out: GI; procedure, shortened: as §1
NCI/ADR-RES = assay: Antitumor activity against human NCI/ADR-RES cells assessed as cell growth inhibition at 10 uM incubated for 48 hrs by sulforhodamine B assay; format: functional, cell-based; procedure, shortened: as §1
T47D = assay: Antitumor activity against human T-47D cells assessed as cell growth inhibition at 10 uM incubated for 48 hrs by sulforhodamine B assay; format: functional; settings: read-out: GI; procedure, shortened: as §2
SK-MEL-2 = assay: Antitumor activity against human SK-MEL-2 cells assessed as cell growth inhibition at 10 uM incubated for 48 hrs by sulforhodamine B assay; format: functional; settings: read-out: GI; procedure, shortened: as §1
RPMI-8226 = assay: Antitumor activity against human RPMI8226 cells assessed as cell growth inhibition at 10 uM incubated for 48 hrs by sulforhodamine B assay; format: functional; settings: read-out: GI; procedure, shortened: as §1
Carbonic anhydrase 12 = Carbonic anhydrase 12 (Homo sapiens, UniProt O43570); assay: Inhibition of recombinant human carbonic anhydrase 12 preincubated with enzyme for 15 mins by phenol red dye based stopped flow CO2 hydrase assay
Sequence of Carbonic anhydrase 12 (O43570 whole entry): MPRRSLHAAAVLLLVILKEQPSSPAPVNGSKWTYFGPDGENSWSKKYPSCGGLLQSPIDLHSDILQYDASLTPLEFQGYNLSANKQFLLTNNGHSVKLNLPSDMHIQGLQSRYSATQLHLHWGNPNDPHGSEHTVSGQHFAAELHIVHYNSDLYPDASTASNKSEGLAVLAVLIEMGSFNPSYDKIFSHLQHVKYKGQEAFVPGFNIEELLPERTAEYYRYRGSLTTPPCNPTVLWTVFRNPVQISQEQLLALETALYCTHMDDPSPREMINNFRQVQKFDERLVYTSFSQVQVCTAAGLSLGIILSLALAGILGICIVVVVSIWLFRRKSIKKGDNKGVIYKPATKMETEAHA

MCF7 = assay: Antitumor activity against human MCF7 cells assessed as cell growth inhibition at 10 uM incubated for 48 hrs by sulforhodamine B assay; format: functional; settings: read-out: GI; procedure, shortened: as §1
Carbonic anhydrase 1 = Carbonic anhydrase 1 (Homo sapiens, UniProt P00915); assay: Inhibition of recombinant human carbonic anhydrase 1 preincubated with enzyme for 15 mins by phenol red dye based stopped flow CO2 hydrase assay
Sequence of Carbonic anhydrase 1 (P00915 whole entry): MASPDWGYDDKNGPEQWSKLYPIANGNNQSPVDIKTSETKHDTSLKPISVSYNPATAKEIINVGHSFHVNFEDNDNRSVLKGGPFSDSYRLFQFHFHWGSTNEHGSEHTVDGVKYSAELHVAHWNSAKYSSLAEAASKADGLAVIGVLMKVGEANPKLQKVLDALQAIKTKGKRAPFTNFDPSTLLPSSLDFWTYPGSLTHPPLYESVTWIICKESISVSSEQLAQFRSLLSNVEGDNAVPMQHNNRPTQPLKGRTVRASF

UO-31 = assay: Antitumor activity against human UO-31 cells assessed as cell growth inhibition at 10 uM incubated for 48 hrs by sulforhodamine B assay; format: functional; settings: read-out: GI; procedure, shortened: as §2
K562 = assay: Antitumor activity against human K562 cells assessed as cell growth inhibition at 10 uM incubated for 48 hrs by sulforhodamine B assay; format: functional; settings: read-out: GI; procedure, shortened: as §1
PC-3 = assay: Antitumor activity against human PC-3 cells assessed as cell growth inhibition at 10 uM incubated for 48 hrs by sulforhodamine B assay; format: functional; settings: read-out: GI; procedure, shortened: as §1
Hs-578T = assay: Antitumor activity against human HS 578T cells assessed as cell growth inhibition at 10 uM incubated for 48 hrs by sulforhodamine B assay; format: functional; settings: read-out: GI; procedure, shortened: as §1
HCT-116 = assay: Antitumor activity against human HCT116 cells assessed as cell growth inhibition at 10 uM incubated for 48 hrs by sulforhodamine B assay; format: functional; settings: read-out: GI; procedure, shortened: as §1
SK-MEL-5 = assay: Antitumor activity against human SK-MEL-5 cells assessed as cell growth inhibition at 10 uM incubated for 48 hrs by sulforhodamine B assay; format: functional; settings: read-out: GI; procedure, shortened: as §1
HOP-62 = assay: Antitumor activity against human HOP62 cells assessed as cell growth inhibition at 10 uM incubated for 48 hrs by sulforhodamine B assay; format: functional; settings: read-out: GI; procedure, shortened: as §1
CCRF-CEM = assay: Antitumor activity against human CCRF-CEM cells assessed as cell growth inhibition at 10 uM incubated for 48 hrs by sulforhodamine B assay; format: functional; settings: read-out: GI; procedure, shortened: as §1
Carbonic anhydrase 2 = Carbonic anhydrase 2 (Homo sapiens, UniProt P00918); assay: Inhibition of recombinant human carbonic anhydrase 2 preincubated with enzyme for 15 mins by phenol red dye based stopped flow CO2 hydrase assay
NCI-H322M = assay: Antitumor activity against human NCI-H322M cells assessed as cell growth inhibition at 10 uM incubated for 48 hrs by sulforhodamine B assay; format: functional; settings: read-out: GI; procedure, shortened: as §1
LOX IMVI = assay: Antitumor activity against human LOX IMVI cells assessed as cell growth inhibition at 10 uM incubated for 48 hrs by sulforhodamine B assay; format: functional; settings: read-out: GI; procedure, shortened: as §1
SNB-75 = assay: Antitumor activity against human SNB-75 cells assessed as cell growth inhibition at 10 uM incubated for 48 hrs by sulforhodamine B assay; format: functional; settings: read-out: GI; procedure, shortened: as §2
IGROV-1 = assay: Antitumor activity against human IGROV1 cells assessed as cell growth inhibition at 10 uM incubated for 48 hrs by sulforhodamine B assay; format: functional; settings: read-out: GI; procedure, shortened: as §1
Malme-3M = assay: Antitumor activity against human MALME-3M cells assessed as cell growth inhibition at 10 uM incubated for 48 hrs by sulforhodamine B assay; format: functional; settings: read-out: GI; procedure, shortened: as §1

SMILES	inhibition of growth at 10 µM (SN12C) [%]	inhibition of growth at 10 µM (KM12) [%]	inhibition of growth at 10 µM (OVCAR-3) [%]	IC50 [1] [nM]	inhibition of growth at 10 µM (MDA-MB-231) [%]	inhibition of growth at 10 µM (NCI-H522) [%]	inhibition of growth at 10 µM (SF-539) [%]	inhibition of growth at 10 µM (MOLT-4) [%]	Ki (Carbonic anhydrase 9) [nM]	inhibition of growth at 10 µM (MDA-MB-468) [%]	inhibition of growth at 10 µM (U-251) [%]	inhibition of growth at 10 µM (OVCAR-8) [%]	Activity (NCI/ADR-RES)	inhibition of growth at 10 µM (T47D) [%]	inhibition of growth at 10 µM (SK-MEL-2) [%]	inhibition of growth at 10 µM (RPMI-8226) [%]	Ki (Carbonic anhydrase 12) [nM]	Ki (Carbonic anhydrase 1) [nM]	inhibition of growth at 10 µM (UO-31) [%]	inhibition of growth at 10 µM (K562) [%]	other results
N#Cc1c(-c2ccc(Cl)cc2)nc2c(/N=N/c3ccc(S(N)(=O)=O)cc3)c(N)nn2c1N	27	75	25	> 12500	52	29	25	82	31.3	56	30	25	inactive	56	24	58	14.2	2250	36	28	inhibition of growth at 10 µM (NCI-H460): 21%; inhibition of growth at 10 µM (BT-549): 35%; inhibition of growth at 10 µM (DU-145): 40%; inhibition of growth at 10 µM (CAKI-1): 26%; inhibition of growth at 10 µM (NCI-H226): 25%; inhibition of growth at 10 µM (MCF7): 51%; inhibition of growth at 10 µM (PC-3): 38%; inhibition of growth at 10 µM (Hs-578T): 30%; inhibition of growth at 10 µM (HCT-116): 34%; inhibition of growth at 10 µM (SK-MEL-5): 31%; inhibition of growth at 10 µM (HOP-62): 24%; inhibition of growth at 10 µM (CCRF-CEM): 65%; Ki (Carbonic anhydrase 2): 496 nM
N#Cc1c(-c2ccc(F)cc2)nc2c(/N=N/c3ccc(S(N)(=O)=O)cc3)c(N)nn2c1N	24	53	20	> 12500	37	32	28	62	8.8	71	28	25	inactive	48	25	60	10.9	2440	38	33	inhibition of growth at 10 µM (NCI-H322M): 21%; inhibition of growth at 10 µM (LOX IMVI): 28%; inhibition of growth at 10 µM (SNB-75): 33%; inhibition of growth at 10 µM (IGROV-1): 36%; inhibition of growth at 10 µM (NCI-H226): 25%; inhibition of growth at 10 µM (Malme-3M): 20%; inhibition of growth at 10 µM (MCF7): 59%; inhibition of growth at 10 µM (PC-3): 29%; inhibition of growth at 10 µM (Hs-578T): 23%; inhibition of growth at 10 µM (HCT-116): 24%; inhibition of growth at 10 µM (SK-MEL-5): 31%; inhibition of growth at 10 µM (HOP-62): 21%; inhibition of growth at 10 µM (CCRF-CEM): 51%; Ki (Carbonic anhydrase 2): 399 nM
Nc1nn2cc(-c3ccc(Br)cc3)[nH]c2c1/N=N/c1ccc(S(N)(=O)=O)cc1	58	39	27	> 12500	43	55	42	42	44.9	51	38	37	inactive	46	53	55	52.8	1590	74	38	inhibition of growth at 10 µM (NCI-H460): 62%; inhibition of growth at 10 µM (BT-549): 25%; inhibition of growth at 10 µM (NCI-H322M): 65%; inhibition of growth at 10 µM (DU-145): 47%; inhibition of growth at 10 µM (CAKI-1): 82%; inhibition of growth at 10 µM (LOX IMVI): 64%; inhibition of growth at 10 µM (SNB-75): 64%; inhibition of growth at 10 µM (IGROV-1): 72%; inhibition of growth at 10 µM (Malme-3M): 64%; inhibition of growth at 10 µM (MCF7): 33%; inhibition of growth at 10 µM (PC-3): 39%; inhibition of growth at 10 µM (Hs-578T): 54%; inhibition of growth at 10 µM (HCT-116): 62%; inhibition of growth at 10 µM (SK-MEL-5): 45%; inhibition of growth at 10 µM (HOP-62): 37%; inhibition of growth at 10 µM (CCRF-CEM): 45%; Ki (Carbonic anhydrase 2): 49.3 nM
Cc1ccc(-c2cn3nc(N)c(/N=N/c4ccc(S(N)(=O)=O)cc4)c3[nH]2)cc1	63	46	36	20300	42	57	56	55	9.4	48	44	47	inactive	39	57	60	27.7	1200	77	48	inhibition of growth at 10 µM (NCI-H460): 67%; inhibition of growth at 10 µM (BT-549): 33%; inhibition of growth at 10 µM (NCI-H322M): 69%; inhibition of growth at 10 µM (DU-145): 52%; inhibition of growth at 10 µM (CAKI-1): 86%; inhibition of growth at 10 µM (LOX IMVI): 70%; inhibition of growth at 10 µM (SNB-75): 66%; inhibition of growth at 10 µM (IGROV-1): 80%; inhibition of growth at 10 µM (NCI-H226): 27%; inhibition of growth at 10 µM (Malme-3M): 63%; inhibition of growth at 10 µM (PC-3): 43%; inhibition of growth at 10 µM (Hs-578T): 64%; inhibition of growth at 10 µM (HCT-116): 62%; inhibition of growth at 10 µM (SK-MEL-5): 51%; inhibition of growth at 10 µM (HOP-62): 39%; inhibition of growth at 10 µM (CCRF-CEM): 54%; Ki (Carbonic anhydrase 2): 99.7 nM
